Screens deposited in PubChem BioAssay by several laboratories.
Many of the other results were omitted from the sample, so hits are more common in it than they were.
XBP1 UPR activ: activators of adaptive XBP1 UPR arm, primary screen, cell-based, CHO-XBP1 luciferase reporter, luminescence, uHTS. IRE1-XBP1 UPR activation; percent of tunicamycin response, DMSO as zero. activation, % at 20 µM. actives 0.33% (n = 330,000). AID 463104, 2010;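 active = versus positive control, 20 µM dose yields 30% or more activation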;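 note: 100% = tunicamycin at 10 µg/mL and 0% = DMSO only wells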
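Material: CHO-XBP1 cells stably carrying IRE1-XBP1-driven luciferase reporter | Medium: F12 with 10% serum | Compound dosing: 20 µM single concentration, DMSO 1% | Incubation: Overnight seeding at 37 °C, 6 h compound treatment at 37 °C | Detection: Steady-Glo luminescence read | Read-out basis: % activation of reporter signal versus tunicamycin and DMSO controls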
CHOP inh: inhibitors of CHOP promoter induction, primary screen, cell-based, unfolded protein response, luciferase reporter. CHO-K1 CHOP-promoter luciferase, tunicamycin-induced, 15-18 h. inhibition, % at 10 µM. actives 3.8% (n = 220,000). AID 2732, 2010;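 active = compounds that reduced the stress-induced luciferase reporter signal by more than about 70% of percent inhibition, limit read from the data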;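 note: 0% = tunicamycin plus vehicle and 100% = wells without tunicamycin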
Dynein transport: inhibitors of GR-EGFP nuclear translocation, primary screen, dynein cargo transport inhibitor project, imaging, high-content, 3617.4 mouse cells; AID 1381, 2008; actives 0.47% (n = 220,000); z-score, hits read low; test concentration mostly 20 µM; stimulated with dexamethasone, 1 µM; active compounds read low;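 active = plate z-score of nuclear minus cytoplasmic receptor signal below a set negative limit, without overly bright fluorescence or cell loss, cut at about -3.5 in these data, passing the limit was not always enough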;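 note: z-score of nuclear minus cytoplasmic ring GR-EGFP intensity difference per well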
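Also added – dexamethasone, 1.0 µM final · Buffer or medium – tet-free, stripped-serum medium · Schedule – induction 48 h, compound 1 h, agonist 30 min · Detection – formaldehyde fixation, Hoechst nuclear stain, 10x automated fluorescence imaging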
T cruzi repl: inhibitors of intracellular T. cruzi growth, primary screen, luminescence, NIH3T3 host cells | T. cruzi beta-gal in NIH3T3, 90 h | actives 1.4% (n = 300,000) | inhibition, % (concentration not given with the values);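 active = mean inhibition across valid replicates above about 55%, limit read from the data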;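 note: signal also drops with host cell toxicity which is not excluded here; 0% = plate median of DMSO wells and 100% = zero luminescence signal; higher percent means less beta-gal luminescence so fewer parasites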
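Read-out: Parasite load inhibition, % | Test system: Mouse NIH/3T3 fibroblasts infected with β-gal-expressing T. cruzi Tulahuen C4 | Amount: 5,000 cells/well | Medium: DMEM, 2% fetal bovine serum | Signal: GalScreen β-gal luminescence, detergent lysis, 60 min | Timing: 3 h attach, ≥90 h co-culture | Also added: Tulahuen C4 trypomastigotes, 5000/well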
UPR CHOP act: activators of apoptotic CHOP UPR arm, primary screen, cell-based, CHO-CHOP luciferase reporter, luminescence, uHTS | UPR activation; percent of tunicamycin response over DMSO baseline | activation, % at 10 µM | actives 0.34% (n = 330,000) | AID 449763, 2010;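 active = at 10 µM dose, activation of 40% or more, normalized to positive control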;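 note: 100% = tunicamycin at 10 µg/mL and 0% = DMSO alone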
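Evaluation: % reporter activation, DMSO baseline versus tunicamycin full activation; System: CHO-CHOP luciferase reporter cell line; Input: 500 cells/well; Incubation: 6 h compound treatment, 37 °C; Measured by: Steady-Glo luciferase luminescence; Dosing: one dose, 10 µM in 0.5% DMSO; Buffer or medium: F12 medium, 10% FBS; Benchmarks: positive tunicamycin 10 µg/mL, negative DMSO alone.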
Lmaj promast: Leishmania major promastigote growth inhibition, primary screen; Leishmania major promastigotes, resazurin fluorescence viability; inhibition, % at 10 µM; actives 9% (n = 200,000); AID 1063, 2008; in the data active = inhibition above about 50%;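 note: promastigotes grown with compound for 44 hours at 28 °C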
An asterisk follows results filed as active; / = not tested or not shown.

SMILES	XBP1 UPR activ	CHOP inh	Dynein transport	T cruzi repl	UPR CHOP act	Lmaj promast
CC(NC(=O)CCc1ccc(S(=O)(=O)NC2CCCCC2)cc1)c1ccccc1 (configuration not stated)	-5	5	0.057	-3	1	96*
Oc1ccccc1CNc1cnc2ccccc2c1	-3	50	-1.5	-6	7	4
O=[N+]([O-])c1ccc(N/N=C/c2ccccc2O)cc1	3	/	/	-3	14	/
N=c1c2c(n(Cc3ccc(Cl)c(Cl)c3)c3c1CCC3)CCCC2	-2	50	-0.038	70*	-1	100*
Cc1cc2c(c(=O)n1Cc1ccc3c(c1)OCO3)C(c1cccnc1)C(C#N)=C(N)O2 (configuration not stated)	-1	27	-0.65	61*	0	20
O=C(CCN1CCN(Cc2ccccc2)CC1)NNC(=O)Nc1cccc([N+](=O)[O-])c1	-8	/	/	-1	0	/
c1csc(C(c2nnnn2C2CCCCC2)N2CCCC3(CCCCC3)C2)c1 (configuration not stated)	3	82*	-0.72	45	7	38
CCN(CC)CCN1C(=O)C(=O)/C(=C(/O)c2ccc(OC)cc2)C1c1ccco1 (configuration not stated)	-1	-38	-1.1	-6	3	1
CCCOc1ccc(CN(CCC#N)C(=S)NC(=O)c2ccccc2)cc1	1	-57	-0.32	4	-1	85*
O=C(Nc1ccccc1)C1=C(O)CC(c2ccc(Cl)cc2)N2CCN=C12 (configuration not stated)	-1	36	0.41	35	5	92*
CCOC(=O)C1=C(c2ccccc2)NC(SCC(=O)Nc2cccc(C)c2)=C(C#N)C1c1ccco1 (configuration not stated)	0	99*	3.1	29	-1	22
COc1ccc(CCc2nnc(N)s2)cc1OC	-4	/	/	-10	1	/
CCCCc1c(C)nc(Nc2ccc(OC)cc2)[nH]c1=O	-1	29	-0.14	-19	2	29
Cc1cc(C(=O)Nc2sc(C)c(C)c2C#N)no1	4	20	-0.091	-10	0	-8
Cc1[nH]c2ccccc2c1C(=O)COC(=O)c1ccc([N+](=O)[O-])s1	-8	-95	0.78	74*	5	100*
O=C1N=c2ccccc2=C1c1c(O)n(-c2cccc(F)c2)[nH]c1=O	/	73*	-0.16	-9	/	61*
COc1ccc(NC(=O)CCCn2c(=O)oc3ccccc32)cc1Cl	0	-21	-0.71	-8	2	58*
CCCCc1cc(=O)oc2cc(OCC(=O)Nc3ccccn3)ccc12	-1	/	/	2	5	/
N#C/C(=C\c1cccc(OCC(=O)O)c1)c1nc2ccccc2[nH]1	-7	/	/	-9	1	/
CCc1nc(C)cn1S(=O)(=O)c1cc(Br)ccc1OC	1	9	-0.45	2	-1	67*
CC(NC(=O)C(c1ccccc1)c1ccccc1)C(=O)N1CCCCC1 (configuration not stated)	0	-2	2.5	-6	-1	52*
C/C(=N\NC(N)=S)c1ccc2c(c1)OCCO2	5	12	-0.69	14	2	/
Cc1cccc(Cc2ncc(C(F)(F)F)cc2Cl)c1	-6	/	/	-10	2	/
COC(=O)N1CCc2c(sc(NC(=O)C3COc4ccccc4O3)c2C(N)=O)C1 (configuration not stated)	2	/	/	8	6	/
O=S(=O)(NCc1cn2ccccc2n1)c1ccccc1F	0	-14	0.14	-7	1	/
SMILES	XBP1 UPR activ	CHOP inh	Dynein transport	T cruzi repl	UPR CHOP act	Lmaj promast
O=C(Nc1ccccc1)c1ccccc1N=Cc1cccc(O)c1	-1	10	0.084	14	0	11
CC(=O)Nc1ccc(Nc2ccc3c4c(cc(=O)n3C)-c3ccccc3C(=O)c24)cc1	-1	-35	-0.69	56*	2	-4
Cc1ccc(C(=O)NNC2=Nc3cccc4cccc2c34)cc1	2	89*	1.8	15	5	13
COc1cccc(NC(=O)CN(C)C(=O)c2c(C)nn(CC(C)C)c2Cl)c1	1	/	/	/	0	/
O=C(Cn1c(C(F)(F)F)nc2ccccc21)Oc1cccc(C(F)(F)F)c1	1	51	-4.2*	/	-2	0
CCCOc1cccc(C(=O)Nc2ccc(CN3CCOCC3)cc2)c1	-1	/	/	11	2	/
Cc1cc(C)n(-c2nc3ccccc3c(=O)n2OCC#N)n1	6	/	/	59*	15	/
Cc1ccccc1OCC(=O)Nc1ccc(C(=O)Nc2ccccc2C(=O)O)cc1	-2	/	/	3	1	/
O=C(CN1C(=O)c2ccc([N+](=O)[O-])cc2C1=O)NCc1ccc(C(=O)O)cc1	-3	/	/	-1	0	/
Cc1ccc(Nc2nc(N)c([N+](=O)[O-])c(NCc3ccco3)n2)cc1C	3	79*	2	26	5	70*
Cc1cc(N2CCCCC2)nc(NCc2ccccc2)n1	4	25	-1.3	56*	-1	75*
O=C(N/N=C/C(Br)=C/c1ccccc1)c1cccs1	4	-47	0.063	4	6	8
COc1ccc(OC)c(NC(=O)c2nnn(Cc3ccc(Br)cc3F)c2N)c1	1	88*	0.17	25	-1	-4
COC(=O)c1cc2nc(-c3ccc(OC)cc3)cc(C(F)(F)F)n2n1	-5	70*	-1	/	2	-3
O=C(Nc1ccc(Cc2ccncc2)cc1)c1ccc(S(=O)(=O)N2CCOCC2)cc1	0	23	-0.5	39	0	99*
